Screening results as filed in PubChem.
Most compounds without a hit are left out; they make up all but 2.5% or so of the library.
MBD2 inh – blocks human MBD2 binding to methylated DNA; Q9UBB5; TR-FRET, MBD2 binding to methylated oligonucleotide; inhibition, % at 4.4 µM; actives 0.31% (n = 370,000); AID 686964; in the data active means inhibition above about 13%
Arrestin-AP2 inh – blocks beta-arrestin peptide binding to AP2 adaptin; AID 504490; actives 0.31% (n = 340,000); inhibition, % at 10 µM; FITC-arrestin peptide / GST-AP2 beads, flow cytometry; AP2 beta2 appendage carries R879A mutation;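 active means inhibition above a set limit, near 3 SD of compounds lacking own fluorescence, cut at about 54% in these data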;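 further: plate controls were DMSO wells for no effect and 5 µM unlabelled arrestin peptide for full effect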
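System: GST-AP2 R879A glutathione beads | Also added: FITC-arrestin peptide, 50 nM | Times: 12 min plus 1 h, RT | Signal: Bead flow cytometry, FITC channel | Buffer or medium: PBS with 0.05% Tween 20 and 0.1% BSA | Read-out basis: Percent drop in bead-associated FITC signal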
ABHD5 PLIN5 PPI – inhibitors of human ABHD5-perilipin-5 interaction; Q00G26+Q8WTS1; AID 602281; Split G. princeps luciferase complementation, luminescence, 4 h; actives 0.78% (n = 360,000); inhibition, % at 4 µM;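 active means inhibition above the mean inhibition across every tested compound plus 3 SD, cut at about 22% in these data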;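 further: 0% = DMSO only wells and the 100% control is not disclosed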
UHRF1 MBD2 ctr – blocks human UHRF1 binding to methylated DNA; Q96T88; UHRF1 binding to methylated oligo, TR-FRET; inhibition, % at 4.4 µM; actives 0.75% (n = 370,000); AID 687016; in the data active means inhibition above about 21%;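 further: UHRF1 SRA domain binding a hemimethylated CpG hairpin DNA probe; 0% = median of test compound wells and 100% = reference inhibitor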
Target sequence (Q96T88 whole entry, looked up, the tested form may be a part): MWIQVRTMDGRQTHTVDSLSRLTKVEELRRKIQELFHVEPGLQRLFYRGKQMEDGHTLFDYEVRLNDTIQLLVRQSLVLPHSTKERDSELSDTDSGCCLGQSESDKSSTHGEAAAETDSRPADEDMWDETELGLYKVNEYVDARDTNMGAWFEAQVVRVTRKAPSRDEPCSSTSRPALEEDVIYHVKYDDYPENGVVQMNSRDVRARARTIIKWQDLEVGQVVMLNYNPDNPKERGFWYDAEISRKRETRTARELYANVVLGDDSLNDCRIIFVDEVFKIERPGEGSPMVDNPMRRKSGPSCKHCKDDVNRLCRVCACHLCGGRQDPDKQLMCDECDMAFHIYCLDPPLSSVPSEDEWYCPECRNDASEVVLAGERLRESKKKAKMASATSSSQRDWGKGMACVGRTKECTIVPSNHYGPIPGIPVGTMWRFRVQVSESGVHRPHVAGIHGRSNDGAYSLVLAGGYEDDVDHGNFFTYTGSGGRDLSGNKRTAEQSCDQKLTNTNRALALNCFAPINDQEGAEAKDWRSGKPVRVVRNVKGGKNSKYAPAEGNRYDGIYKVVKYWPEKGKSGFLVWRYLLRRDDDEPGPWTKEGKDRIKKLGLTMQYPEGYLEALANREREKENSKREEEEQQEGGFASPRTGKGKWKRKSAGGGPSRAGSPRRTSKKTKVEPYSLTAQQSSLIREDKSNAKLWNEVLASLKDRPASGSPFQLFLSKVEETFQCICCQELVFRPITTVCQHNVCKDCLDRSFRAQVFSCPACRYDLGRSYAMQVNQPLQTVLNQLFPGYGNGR
Rin1 Abl inh – human Rin1-Abl interaction inhibition. P00519+Q13671. TR-FRET Rin1/Abl binding, biochemical. inhibition, % at 7.35 µM. actives 0.4% (n = 360,000). AID 588664; in the data active means inhibition above about 5%, passing the limit was not always enough
B2AR ag – agonists of human beta-2 adrenergic receptor inducing internalization. P07550. actives 0.43% (n = 340,000). Am2.2-beta2AR cells, FAP receptor internalization, flow cytometry. response, % (test concentration not listed);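 active means response above a set limit, near 3 SD of response in nonfluorescent compounds, cut at about 42% in these data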
Rin1-Abl confirm – Rin1-Abl interaction inhibition confirmation; shares compounds with Rin1 Abl inh; TR-FRET Rin1-Abl binding, purified proteins; inhibition, % at 7.35 µM; actives 49% (n = 1,300)
GFP quencher – counter-screen for Rin1-Abl inhibitors: GFP fluorescence quenchers | inhibitors/quenchers counterscreen | AID 602125 | inhibition, % at 6.75 µM | actives 8.5% (n = 1,300) | shares compounds with Rin1 Abl inh;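 further: ABL1-eGFP fusion protein alone without its partner RIN1-SBP; 0% = protein with vehicle and 100% = wells lacking protein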
GFP quench dose – GFP fluorescence interference dose response; shares compounds with Rin1 Abl inh; GFP fluorescence interference/quenching counterscreen; IC50, µM; 230 tested, under 10 active; call rule not given here;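 further: ABL1-eGFP fusion protein alone without its RIN1 binding partner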
Numbers without * were called inactive; nt = not tested or not shown. Unless noted, no stated cut-off is given here; in the data, active means inhibition above about 6.5%; inactive means the rest.

SMILES	MBD2 inh	Arrestin-AP2 inh	ABHD5 PLIN5 PPI	UHRF1 MBD2 ctr	Rin1 Abl inh	B2AR ag	Rin1-Abl confirm	GFP quencher	others
COc1ccccc1NS(=O)(=O)c1ccc(C(=O)NCC2(N(C)C)CCCCC2)cc1	-0.8	-5.2	5.2	-1.5	-0.6	1.5	nt	nt
C/C(=N\OC(=O)Nc1ccccc1)c1ccc(C)cc1	2.5	10.0	-5.2	0.0	6.4*	-5.7	-0.9	-0.1
CCCc1cc(=O)[nH]c(SCC(=O)NC2CCCCCCC2)n1	-4.2	18.6	1.8	5.5	9.1*	6.4	0.7	-0.6
CC(=O)NC(c1ccc(C)cc1)c1cc(Cl)c2cccnc2c1O (stereo not drawn)	-5.6	-3.8	-0.5	-2.7	7.0*	-10.8	6.1	2.1
CCN(CC)c1cc(-c2ccccc2)ncn1	1.9	1.6	6.5	4.2	7.6*	-5.9	1.3	-0.8
COc1ccc(C(=O)NCc2ccccc2OC)cc1	-3.3	-5.3	-4.2	-1.3	0.1	-1.6	nt	nt
CC(COc1ccc(C#N)c(F)c1)CN1CCC(C(O)(c2ccccc2)c2ccccc2)CC1 (stereo not drawn)	3.4	nt	nt	-1.2	nt	nt	nt	nt
COc1ccc(-n2c(SCC(=O)NNC(=S)Nc3ccccc3)nc3ccccc3c2=O)cc1	7.1	nt	nt	-4.4	nt	nt	nt	nt
O=C(c1cc(Cl)cc(Cl)c1)N1CC[C@H]2[C@H](CCCN2Cc2cc(F)cc(F)c2)C1	2.2	nt	nt	-0.2	nt	nt	nt	nt
CCn1c2ccccc2c2cc(C=Nn3c(-c4ccccn4)n[nH]c3=S)ccc21	-6.6	nt	nt	0.2	nt	nt	nt	nt
O=S(=O)(c1ccc(Cl)cc1)N1CCC2(CC1)OCCO2	-5.1	15.8	-1.7	-1.3	12.4*	-3.5	0.2	-1.9
Cc1nnc2n(Cc3ccccc3)c(=O)c3c4c(sc3n12)COC(C)(C)C4	-3.4	5.0	5.6	0.4	-3.5	-22.5	nt	nt
C[C@H](CO)N1C[C@H](C)[C@@H](CN(C)Cc2ccc(-c3ccccc3)cc2)Oc2c(NS(=O)(=O)c3ccccc3)cccc2C1=O	0.1	12.6	3.1	-0.2	13.9*	5.0	9.6*	0.3
Cc1cc(N2CCN(C(=O)Oc3ccc(-c4ccccc4)cc3)CC2)c2ccccc2n1	-3.7	nt	nt	0.2	nt	nt	nt	nt
CCCCSc1nnc(-c2ccc(NC(=O)CCc3ccccc3)cc2)n1C	0.7	5.8	0.8	0.1	6.2*	-1.4	9.0*	0.9
CCCC1CCC2(CCCN2CCOC(=S)Nc2ccccc2)CC1 (stereo not drawn)	-3.3	nt	nt	4.9	nt	nt	nt	nt
COc1ccc(-c2cc(C(=O)OCC(=O)NC3CC3)c3ccccc3n2)cc1	-0.3	4.2	11.0	-0.2	2.2	2.2	nt	nt
Cc1ccc(C(=O)NC2CCC(C)CC2)s1 (stereo not drawn)	-3.2	30.3	9.4	-1.7	2.5	-1.5	nt	nt
Cc1ccc(Oc2nnc(-c3cccs3)c3ccccc23)cc1C	-4.3	-14.8	-1.2	-2.3	6.0*	-28.5	2.0	-0.5
CCc1nc2ccc(C(=O)NCCC(C)C)cn2c1N(CC)CCOC	-0.8	nt	1.8	0.9	3.7	nt	nt	nt
COc1ccc(S(=O)(=O)N(C)C[C@H]2Oc3ccc(NC(=O)C4CC4)cc3C(=O)N([C@H](C)CO)C[C@@H]2C)cc1	3.9	35.0	13.6	5.1	18.8*	-0.9	25.8*	-0.9
O=C(COC(=O)[C@@H]1CCCN1S(=O)(=O)c1ccccc1F)Nc1ccc(OC(F)F)cc1	-4.1	-4.3	-5.4	-3.0	0.5	-6.0	nt	nt
COc1ccc(NC(=O)C(c2ccccc2F)n2c(=O)c(-c3ccco3)nc3ccccc32)cc1 (stereo not drawn)	-1.6	nt	10.1	-3.9	nt	nt	nt	nt
O=c1c([N+](=O)[O-])c(Cl)c2ccccc2n1Cc1ccccc1	-0.4	nt	nt	4.5	nt	nt	nt	nt
NC(=O)c1cc(-c2ccccc2)nc(Oc2ccccc2)n1	-5.5	-9.7	-1.9	2.0	10.5*	-12.1	1.9	0.7
SMILES	MBD2 inh	Arrestin-AP2 inh	ABHD5 PLIN5 PPI	UHRF1 MBD2 ctr	Rin1 Abl inh	B2AR ag	Rin1-Abl confirm	GFP quencher	others
CC1CCCCN1c1ncnc(N)c1[N+](=O)[O-] (stereo not drawn)	-3.0	6.0	0.7	-4.0	7.2*	1.1	-0.2	-0.1
Cc1cc(=O)[nH]c(SCC(=O)Nc2cccc(C)c2C)n1	1.1	nt	nt	0.7	nt	nt	nt	nt
COc1cccc(NC(=O)NC2(C(F)(F)F)Oc3ccccc3O2)c1	2.6	3.4	-7.3	-1.9	3.5	1.9	nt	nt
O=C(NC1=N[C@@]2(C=C3CCCCC3n3c(=O)n(-c4ccccc4)c(=O)n32)CN1Cc1ccccc1)c1ccccc1 (stereo partly drawn)	0.6	nt	nt	0.4	nt	nt	nt	nt
Cc1ccccc1NC(=O)Nc1ccc(C(F)(F)F)cc1	0.3	8.3	-10.8	4.5	9.0*	8.7	-1.3	0.2
Cc1csc2c(NC3CCN(Cc4ccccc4)CC3)ncnc12	1.2	-7.5	-2.0	-2.3	5.6*	-8.9	0.2	-0.5
O=C(c1ccc(Cl)c(Cl)c1)N1CCC(=O)N(C(COCc2ccccc2)Cc2ccccc2)CC1 (stereo not drawn)	-3.4	-3.9	6.1	-2.3	9.5*	1.5	14.6*	0.0
CC(=O)NC(c1ccco1)c1cc(Cl)c2cccnc2c1O (stereo not drawn)	-6.5	nt	-3.7	-4.8	11.1*	nt	10.6*	3.3
Cc1nc2ccc(S(=O)(=O)NC(C(=O)NC3CCCC3)C(C)C)cc2s1 (stereo not drawn)	-3.1	-1.5	2.0	-0.3	-1.9	-5.6	nt	nt
COc1cccc(/C=C/C(=O)NCc2cn3cc(Cl)ccc3n2)c1	-3.1	14.3	5.1	-3.8	5.2*	-6.2	1.5	-1.5
COc1ccc(CCNC(=O)CSc2nc(C)nc3c2c(=O)n(C)c(=O)n3C)cc1OC	2.4	2.1	-1.2	1.5	20.5*	-4.3	21.3*	1.3	GFP quench dose=>67.5
COc1ccccc1NCC(=O)Nc1cc(S(=O)(=O)N2CCOCC2)ccc1N1CCOCC1	0.7	7.8	2.1	-2.6	9.2*	0.0	8.2*	1.7
Cc1nn(CC(=O)NCc2cccc(F)c2)c(=O)c2cccn12	1.5	-0.8	-0.1	2.6	8.6*	-3.1	-4.1	-4.7
CC(=O)c1cccc(NC(=O)CCc2nnc3ccc(NCc4ccco4)nn23)c1	1.9	10.9	10.6	-0.9	3.0	2.7	nt	nt
